From ChEMBL document CHEMBL5154645, “Potent Anti-SARS-CoV-2 Activity by the Natural Product Gallinamide A and Analogues via Inhibition of Cathepsin L” (J Med Chem, 2022)

How the values were obtained:
Cathepsin B [1] = target: T1, Cathepsin B (Homo sapiens, UniProt P07858); assay: Inhibition of human recombinant Cathepsin B assessed as ratio of Kinact/Kiapp using Z-FR-AMC as substrate inubated for 30 mins by fluorometric assay
Method in brief: (§1)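 Human CatL, human CatB or mouse CatL at 1 nM, at 25 °C in pH 5.5 Na acetate/DTT/EDTA/NaCl buffer. Reactions held 40 μM Z-FR-AMC and 555.56 to 0.01 nM compound, in quadruplicate. Product formation was measured at 6 min intervals for 1 h and normalized to DMSO wells. kobs came from inactivation curves. kinact and KIapp were obtained by nonlinear regression of kobs = kinact[I]/(KIapp + [I]); their ratio was then calculated.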

[2] = target: T2, Procathepsin L (Mus musculus) (UniProt P06797); assay: Inhibition of mouse Cathepsin L assessed as ratio of Kinact/Kiapp using Z-FR-AMC as substrate inubated for 30 mins by fluorometric assay; method in brief: as §1
T2 sequence (whole entry): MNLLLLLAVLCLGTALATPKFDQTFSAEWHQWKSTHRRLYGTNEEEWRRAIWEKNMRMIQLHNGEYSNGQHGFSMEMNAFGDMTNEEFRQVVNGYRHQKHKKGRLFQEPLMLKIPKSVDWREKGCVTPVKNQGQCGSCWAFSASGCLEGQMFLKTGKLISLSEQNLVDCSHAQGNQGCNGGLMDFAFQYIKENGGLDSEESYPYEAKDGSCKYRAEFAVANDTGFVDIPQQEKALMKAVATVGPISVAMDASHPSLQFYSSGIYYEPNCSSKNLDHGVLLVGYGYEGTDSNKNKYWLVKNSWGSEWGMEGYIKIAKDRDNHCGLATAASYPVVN

SARS-CoV-2 = assay: Antiviral activity against SARS-CoV-2 infected in African green monkey Vero E6 cells assessed as inhibition of viral infection pre incubated for 30 minutes followed by viral infection and measured after 72 hrs by Nucblue dye based fluorometric analysis; format: functional, organism-based; settings: Severe acute respiratory syndrome coronavirus 2, Vero C1008
Procathepsin L [3] = target: T3, Procathepsin L (Homo sapiens, UniProt P07711); assay: Inhibition of human recombinant Cathepsin L assessed as Kinact using Z-FR-AMC as substrate inubated for 30 mins by fluorometric assay; method in brief: as §1
Target sequence in this assay (P07711 114-333 limits assumed): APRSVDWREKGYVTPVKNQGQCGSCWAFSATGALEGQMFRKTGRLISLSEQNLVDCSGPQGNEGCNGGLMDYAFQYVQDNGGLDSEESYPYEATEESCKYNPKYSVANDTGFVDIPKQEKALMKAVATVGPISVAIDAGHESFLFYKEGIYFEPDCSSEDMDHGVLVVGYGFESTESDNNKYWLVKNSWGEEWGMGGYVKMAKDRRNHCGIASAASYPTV

Cathepsin K = target: T4, Cathepsin K (Homo sapiens, UniProt P43235); assay: Inhibition of human recombinant Cathepsin K assessed remaining activity using Z-FR-AMC as substrate incubated for 30 mins by fluorometric assay
T4 sequence (P43235 whole entry): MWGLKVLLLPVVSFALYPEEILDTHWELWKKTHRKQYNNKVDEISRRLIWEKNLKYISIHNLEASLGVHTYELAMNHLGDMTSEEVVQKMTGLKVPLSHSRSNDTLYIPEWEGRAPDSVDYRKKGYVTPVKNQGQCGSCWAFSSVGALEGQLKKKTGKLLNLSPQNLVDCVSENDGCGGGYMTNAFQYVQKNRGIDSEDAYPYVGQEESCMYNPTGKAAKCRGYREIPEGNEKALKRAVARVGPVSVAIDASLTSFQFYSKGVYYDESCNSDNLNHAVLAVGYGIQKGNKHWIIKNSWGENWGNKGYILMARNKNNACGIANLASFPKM
Method in brief: (§2)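 Recombinant human cathepsins: L, B, V and K at 1.11 nM, S at 4.44 nM. Each was preincubated 30 min at 25 °C with 3333 to 0.006 nM compound. Z-FR-AMC was added at 40 μM final. AMC release rate over 0–30 min was compared with DMSO (ex/em 360/460). IC50 from four technical replicates.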

[4] = target: T2, Procathepsin L (Mus musculus); assay: Inhibition of mouse Cathepsin L assessed as Kinact using Z-FR-AMC as substrate inubated for 30 mins by fluorometric assay; method in brief: as §1
Cathepsin L2 = target: T5, Cathepsin L2 (Homo sapiens, UniProt O60911); assay: Inhibition of human recombinant Cathepsin V assessed remaining activity using Z-FR-AMC as substrate incubated for 30 mins by fluorometric assay; method in brief: as §2
T5 sequence (O60911 whole entry): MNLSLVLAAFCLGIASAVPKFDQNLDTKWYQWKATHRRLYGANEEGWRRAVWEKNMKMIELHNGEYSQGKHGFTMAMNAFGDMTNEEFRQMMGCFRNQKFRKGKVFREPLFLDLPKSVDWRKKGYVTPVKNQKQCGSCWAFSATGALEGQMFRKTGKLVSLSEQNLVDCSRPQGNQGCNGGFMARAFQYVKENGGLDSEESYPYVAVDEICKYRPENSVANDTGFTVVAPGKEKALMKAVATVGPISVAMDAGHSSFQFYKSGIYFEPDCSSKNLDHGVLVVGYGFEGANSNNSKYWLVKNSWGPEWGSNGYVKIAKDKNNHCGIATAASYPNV

Vero C1008 = assay: Cytotoxicity against cells African green monkey Vero E6 cells incubated for 24 to 72 hrs by alamar blue assay; format: toxicity, cell-based; settings: chlorocebus sabaeus, time 24-72 hrs
Method in brief: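 VeroE6 cells in DMEM with 10% FCS were seeded at 5 × 10^4 per well. After adherence, cells were given varying compound concentrations for 24 or 72 h at 37 °C, 5% CO2. Alamar Blue HS was added for a further 2–4 h. Viability was read as fluorescence at ex/em 560/590 nm.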

Procathepsin L [5] = target: T3, Procathepsin L; assay: Inhibition of human recombinant Cathepsin L assessed as ratio of Kinact/Kiapp using Z-FR-AMC as substrate inubated for 30 mins by fluorometric assay
Target sequence in this assay (P07711 114-333 limits assumed): as the sequence (P07711 114-333 limits assumed) above

Cathepsin S = Cathepsin S (Homo sapiens, UniProt P25774); assay: Inhibition of human recombinant Cathepsin S assessed remaining activity using Z-FR-AMC as substrate incubated for 30 mins by fluorometric assay; method in brief: as §2
Cathepsin B [6] = target: T1, Cathepsin B; assay: Inhibition of human recombinant Cathepsin B assessed remaining activity using Z-FR-AMC as substrate incubated for 30 mins by fluorometric assay; method in brief: as §2
Procathepsin L [7] = target: T6, Procathepsin L (Mus musculus, UniProt P06797); assay: Inhibition of mouse Cathepsin L assessed as Apparent inhibition constant using Z-FR-AMC as substrate inubated for 30 mins by fluorometric assay; settings: read-out: Ki(app); method in brief: as §1
T6 sequence (P06797 whole entry): T2 sequence (whole entry)

Procathepsin L [8] = target: T3, Procathepsin L; assay: Inhibition of human recombinant Cathepsin L assessed as Apparent inhibition constant using Z-FR-AMC as substrate […] by fluorometric assay; settings: read-out: Ki(app)
Target sequence in this assay (P07711 whole entry): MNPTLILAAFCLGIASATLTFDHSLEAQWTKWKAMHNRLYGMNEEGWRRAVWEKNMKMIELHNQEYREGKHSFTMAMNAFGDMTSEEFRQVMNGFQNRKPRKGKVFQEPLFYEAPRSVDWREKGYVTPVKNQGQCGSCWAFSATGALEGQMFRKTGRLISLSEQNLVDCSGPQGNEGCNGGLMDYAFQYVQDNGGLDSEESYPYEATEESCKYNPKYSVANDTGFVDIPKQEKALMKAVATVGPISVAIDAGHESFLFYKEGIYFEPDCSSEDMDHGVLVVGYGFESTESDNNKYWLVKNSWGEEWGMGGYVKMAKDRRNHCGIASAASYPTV

Cathepsin B [9] = target: T1, Cathepsin B; assay: Inhibition of human recombinant Cathepsin B assessed as Kinact using Z-FR-AMC as substrate inubated for 30 mins by fluorometric assay
Cathepsin B [10] = target: T1, Cathepsin B; assay: Inhibition of human recombinant Cathepsin B assessed as Apparent inhibition constant using Z-FR-AMC as substrate inubated for 30 mins by fluorometric assay; settings: read-out: Ki(app); method in brief: as §1
Procathepsin L [11] = target: T3, Procathepsin L; assay: Inhibition of human recombinant Cathepsin L assessed enzyme activity using Z-FR-AMC as substrate at 416 nM incubated for 30 mins by fluorometric assay
Method in brief: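 Recombinant human CatL at 50 pM was incubated with 416 nM compound for […] at 25 °C in 50 mM Na acetate pH 5.5, 5 mM DTT, 0.01% BSA, 1 mM EDTA. An equal volume of 5 μM Z-FR-AMC was then added. Fluorescence was read at 360/460 nm in triplicate wells and normalized to DMSO vehicle wells.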
Target sequence in this assay (P07711 114-333 limits assumed): as the sequence (P07711 114-333 limits assumed) above

Cathepsin S, sequence (P25774 whole entry): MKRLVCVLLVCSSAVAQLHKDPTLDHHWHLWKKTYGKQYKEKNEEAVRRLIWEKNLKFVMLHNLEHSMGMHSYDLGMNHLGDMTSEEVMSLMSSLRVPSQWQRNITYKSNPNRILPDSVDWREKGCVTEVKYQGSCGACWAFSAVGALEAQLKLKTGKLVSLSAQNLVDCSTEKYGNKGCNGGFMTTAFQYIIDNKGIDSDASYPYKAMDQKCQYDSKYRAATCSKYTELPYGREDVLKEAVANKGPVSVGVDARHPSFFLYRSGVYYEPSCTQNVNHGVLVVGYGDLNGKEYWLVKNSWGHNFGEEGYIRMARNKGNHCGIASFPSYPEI

Row | Compound | Ratio (Cathepsin B [1]) | Ratio [2] | EC50 (SARS-CoV-2) [µM] | Kinact (Procathepsin L [3]) | IC50 (Cathepsin K) [nM] | Kinact [4] | IC50 (Cathepsin L2) [nM] | CC50 (Vero C1008) [µM] | Ratio (Procathepsin L [5]) | IC50 (Cathepsin S) [nM] | IC50 (Cathepsin B [6]) [nM] | Ki (Procathepsin L [7]) [nM] | Ki (Procathepsin L [8]) [nM] | Kinact (Cathepsin B [9]) | Ki (Cathepsin B [10]) [nM] | inhibition (Procathepsin L [11]) [%]
1 | COC1=CC(=O)N(C(=O)/C=C/[C@H](C)NC(=O)[C@H](CC(C)C)NC(=O)[C@H](CC2CCCCC2)NC(=O)C2CCN(C)CC2)[C@H]1Cc1c[nH]c2ccccc12 | 2.43 10^4/s/M | 2.92 10^5/s/M | 6.07 | 3.47 10^-3/s | 0.623 | 8.56 10^-3/s | 20.6 | > 100 | 1.93 10^5/s/M | 0.304 | 0.278 | 29.3 | 18 | 2.09 10^-2/s | 861 | 
2 | COC1=CC(=O)N(C(=O)/C=C/[C@H](C)NC(=O)[C@H](CC(C)C)NC(=O)[C@H](Cc2ccccc2)NC(=O)[C@H](CC(C)C)N(C)C)[C@H]1Cc1c[nH]c2ccccc12 |  |  |  |  |  |  |  |  |  |  |  |  |  |  |  | 90
3 | COC1=CC(=O)N(C(=O)/C=C/[C@H](C)NC(=O)[C@H](CC(C)C)NC(=O)[C@H](CC(C)C)NC(=O)C2CCN(C)CC2)[C@H]1Cc1c[nH]c2ccccc12 | 1.99 10^4/s/M | 8.06 10^5/s/M | > 5 | 8.34 10^-3/s | 17.9 | 3.19 10^-3/s | 63.2 | > 100 | 2.9 10^5/s/M | 0.0149 | 0.416 | 3.95 |  | 1.7 10^-2/s | 854 | 
